Experiment [1] has as its system Ca2+ channel (L, verapamil site). In words: radioligand competition. To be noted: read-out: IC50 (M) ^a. In outline:
(§1)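 Outsourced radioligand competition binding panel of receptors, transporters and ion channels. Primary screen used a single 10 μmol L−1 concentration of test compound to give % inhibition of control specific binding. […] IC50 and Hill coefficient were obtained by non-linear regression.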
A general note: Loss of bound radioactivity is the signal in a displacement assay; it reports binding, not function.

Experiment [2] deals with Na+ channel (site 2). In words: radioligand competition. To be noted: read-out: IC50 (M) ^a. In short, it runs like this: as §1
Experiment [3] relates to Sigma (1 and 2). The experiment in a line: radioligand competition. To be noted: read-out: IC50 (M) ^a; non-selective sigma 1 and 2. In short, it runs like this: as §1
The target of experiment [4] is NMDA receptor (ion-channel / PCP site), rat forebrain membranes. In words: enhancement of [3H]MK-[…]) binding. To be noted: 5 mM Tris-HCl pH 7.4, 25 °C, 20 h.

On to `COc1cccc(N(C)C(=N)Nc2cc(SC)ccc2Cl)c1` [GMOM, N‐(2‐chloro‐5‐thiomethylphenyl)‐N′‐(3‐methoxyphenyl)‐N′‐methylguanidine], for which the results for the IC50 in experiment [1], in experiment [2] and in experiment [3] were 2.2e-06 M, 3.9e-06 M and 2.2e-06 M, respectively.

In the case of `NCC(=O)O` [glycine], in experiment [4] (co-agonist (glycine) site, no added glutamate), the EC50 was 1.05 ± 0.5 µM.

On to `N[C@@H](CCC(=O)O)C(=O)O` [L-glutamate], for which the EC50 in experiment [4] (agonist (glutamate) site, no added glycine) worked out at 0.2 ± 0.01 µM.

Usually IC50 stands for the concentration that inhibits the measured activity by half. One may read the EC50 as the concentration at which the effect is half-maximal.

The values above are taken from publication PMC6381215 (Pharmacology Research & Perspectives, 2019).
